Experimental data: ChEMBL document CHEMBL5352427, “Isoquinolone derivatives as lysophosphatidic acid receptor 5 (LPA5) antagonists: Investigation of structure-activity relationships, ADME properties and analgesic effects” (Eur J Med Chem, 2022)
pIC50: −log10 of the molar value. Values after ≈ are worked out from the molar mass of the structure shown. Active and inactive are the calls of the source.

Tests used:
[1] = target: T1, Lysophosphatidic acid receptor 5 (Homo sapiens, UniProt Q9H1C0); assay: Antagonist activity at human LPA5 receptor expressed in RH7777 cells assessed as inhibition of EC80 concentration of hexadecyl LPA-induced calcium mobilization incubated for 15 mins by FLIPR method; format: functional, cell-based
[2] = target: T1, Lysophosphatidic acid receptor 5; assay: Antagonist activity at human LPA5 receptor expressed in RH7777 cells assessed as inhibition of EC80 concentration of hexadecyl LPA-induced calcium mobilization incubated for 15 mins by FLIPR method relative to hexadecyl LPA; format: functional, cell-based; settings: filed as antagonist
[3] = target: T1, Lysophosphatidic acid receptor 5; assay: Antagonist activity at human LPA5 receptor expressed in RH7777 cells assessed as inhibition of EC80 concentration of LPA-induced cAMP accumulation preincubated for 30 mins followed by Eu-cAMP tracer addition and measured after 1 hr by TR-FRET assay; format: functional, cell-based
Summary of the method: (§1)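 hLPA5-RH7777 cells, switched to 0.2% FBS medium 20 h prior, lifted with versene, 2,000 cells/well in HBSS/5 mM HEPES/0.1% BSA/0.5 mM IBMX pH 7.4. Compound dilutions with hexadecyl LPA 16:0 EC80 (300 nM) plus forskolin, 30 min room temperature; LANCE Ultra Eu-cAMP tracer/ULight-anti-cAMP 1 h; TR-FRET 665 nm converted to cAMP via standard curve. Three-parameter logistic IC50; ≥3 experiments in duplicate.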

[4] = target: T1, Lysophosphatidic acid receptor 5; assay: Antagonist activity at human LPA5 receptor expressed in RH7777 cells assessed as inhibition of EC80 concentration of LPA-induced cAMP accumulation preincubated for 30 mins followed by Eu-cAMP tracer addition and measured after 1 hr by TR-FRET assay relative to hexadecyl LPA; format: functional, cell-based; settings: filed as antagonist; summary of the method: as §1
Homo sapiens = species on record: Homo sapiens; assay: Selectivity ratio of IC50 for antagonist activity at human LPA5 receptor expressed in RH7777 cells assessed as inhibition of LPA-induced cAMP accumulation to IC50 for antagonist activity at human LPA5 receptor expressed in RH7777 cells assessed as inhibition of LPA-induced calcium mobilization; format: cell-based
Rattus norvegicus [5] = assay: Antiallodynic activity against CFA-induced Sprague-Dawley rat inflammatory pain model assessed as reduction in paw withdrawal threshold at 32 mg/kg measured after 2 hrs; format: functional, organism-based
Summary of the method: (§2)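 Adult male Sprague-Dawley rats (230–280 g, n=6/group); 0.1 ml CFA injected into right hind paw. Compounds i.p. (1–2 ml/kg) in 20% DMSO/10% emulphor/saline; AS2717638 in 30% propylene glycol vehicle. Mechanical paw withdrawal threshold (cut-off 26 g) measured every 30 min after single dose; two-way ANOVA, mean ± SEM.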

Rattus norvegicus [6] = species on record: Rattus norvegicus; assay: Antiallodynic activity against CFA-induced mechanical allodynia Sprague-Dawley rat model assessed as reduction paw threshold pain measured after 2 hrs; format: functional, organism-based; settings: dose 32.0 mg/kg; summary of the method: as §2
Rattus norvegicus [7] = species on record: Rattus norvegicus; assay: Antinociceptive activity in CCI surgery-neuropathic pain induced Sprague-Dawley rat model assessed as reduction in paw threshold pain measured after 2 hrs; format: functional, organism-based; settings: dose 32.0 mg/kg
Summary of the method: (§3)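 Male Sprague-Dawley rats (n=6), ketamine/xylazine anesthesia; four chromic gut ligatures ~1 mm apart around the right sciatic nerve. Drugs i.p. in DMSO/emulphor/saline (AS2717638 in propylene glycol vehicle), single or cumulative dosing with paw withdrawal threshold (cut-off 26 g) measured every 30 min.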

Rattus norvegicus [8] = assay: Antiallodynic activity against CFA-induced mechanical allodynia Sprague-Dawley rat model assessed as reduction paw threshold pain measured at 32 mg/kg, ip; format: functional, organism-based; settings: time 2.0 hrs, TDE = time-dependent effect; summary of the method: as §2
Rattus norvegicus [9] = assay: Antinociceptive activity in CCI surgery-neuropathic pain induced Sprague-Dawley rat model assessed as reduction in paw threshold pain measured at 32 mg/kg, ip; format: functional, organism-based; settings: time 2.0 hrs, TDE = time-dependent effect; summary of the method: as §3
[10] = Aqueous solubility of compound at pH 7.4; format: physicochemical; settings: aqueous medium
Summary of the method: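 Kinetic solubility: 20 mM DMSO stock diluted into PBS (1 mM KH2PO4, 3 mM Na2HPO4, 155 mM NaCl) to a target of 400 μM; triplicates quantified by LC-MS/MS against matrix-matched standards.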

[11] = Apparent permeability across apical to basolateral side in MDCK-MDR1 cells incubated for 90 mins by LC-MS/MS analysis; format: ADME, cell-based, Canis lupus familiaris; settings: dog, mdck-mdr1, 1.5 h
Summary of the method: (§4)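 MDCK-MDR1 cells (passage 5) grown 3 days on Transwell polycarbonate inserts; transport buffer HBSS/10 mM HEPES/0.25% BSA pH 7.4, 30 min preincubation 37 °C with TEER check. 10 μM test article added apical (A-to-B) or basolateral (B-to-A); receiver sampled at 30, 60, 90 min, LC-MS/MS. Papp = (dQ/dt)/(A·Ci); efflux ratio B-to-A/A-to-B. Atenolol, propranolol, digoxin references.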

[12] = Substrate activity at P-glycoprotein (unknown origin) in MDCK-MDR1 cells assessed as efflux ratio of apparent permeability across basolateral to apical over apical to basolateral side measured after 90 mins by LC-MS/MS analysis; format: ADME, cell-based, Canis lupus familiaris; settings: dog, mdck-mdr1, 1.5 h; summary of the method: as §4
[13] = target: Lysophosphatidic acid receptor 1 (Homo sapiens) (UniProt Q92633); assay: Antagonist activity at human LPA1 receptor expressed in CHO cells assessed as inhibition of LPA-induced calcium mobilization at 10 uM incubated for 15 mins by FLIPR analysis relative to control; format: functional, cell-based
Summary of the method: (§5)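 Calcium mobilization in CHO cells overexpressing LPA1, LPA2 or LPA3, run by a contract lab under its own protocols; compounds tested at single 10 μM.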

[14] = target: Lysophosphatidic acid receptor 2 (Homo sapiens) (UniProt Q9HBW0); assay: Antagonist activity at human LPA2 receptor expressed in CHO cells assessed as inhibition of LPA-induced calcium mobilization at 10 uM incubated for 15 mins by FLIPR analysis relative to control; format: functional, cell-based; summary of the method: as §5
[15] = target: T2, Lysophosphatidic acid receptor 3 (Homo sapiens) (UniProt Q9UBY5); assay: Antagonist activity at human LPA3 receptor expressed in CHO cells assessed as inhibition of LPA-induced calcium mobilization at 10 uM incubated for 15 mins by FLIPR analysis relative to control; format: functional, cell-based; summary of the method: as §5
T2 sequence (whole entry): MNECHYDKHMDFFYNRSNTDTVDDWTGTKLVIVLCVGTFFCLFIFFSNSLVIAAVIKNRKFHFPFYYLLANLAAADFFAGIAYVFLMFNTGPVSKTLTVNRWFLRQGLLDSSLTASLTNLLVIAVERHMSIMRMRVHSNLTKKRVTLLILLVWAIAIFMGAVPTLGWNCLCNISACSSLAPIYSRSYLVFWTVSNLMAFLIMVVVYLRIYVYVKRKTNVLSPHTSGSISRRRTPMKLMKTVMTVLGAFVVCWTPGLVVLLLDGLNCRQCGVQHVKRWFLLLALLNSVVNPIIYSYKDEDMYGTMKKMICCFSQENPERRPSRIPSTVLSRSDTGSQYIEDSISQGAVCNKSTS

[16] = target: Lysophosphatidic acid receptor 4 (Homo sapiens) (UniProt Q99677); assay: Antagonist activity at human LPA4 receptor expressed in CHO cells assessed as inhibition of LPA-induced calcium accumulation preincubated for 30 mins followed by Eu-cAMP tracer addition and measured after 1 hr by TR-FRET assay relative to hexadecyl LPA; format: functional, cell-based
Rattus norvegicus [17] = assay: Antiallodynic activity against CFA-induced Sprague-Dawley rat inflammatory pain model assessed as reduction in paw withdrawal threshold at 17.8 mg/kg measured after 5 hrs; format: functional, organism-based; summary of the method: as §2
[18] = target: T1, Lysophosphatidic acid receptor 5; assay: Agonist activity at human LPA5 receptor expressed in RH7777 cells assessed as calcium mobilization incubated for 15 mins by FLIPR method; format: functional, cell-based
Summary of the method: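 RH7777 cells stably expressing hLPA5, plated 20,000/well in 0.2% FBS medium 18–20 h, loaded 45 min at 37 °C with Calcium 5 dye in HBSS/20 mM HEPES/2.5 mM probenecid pH 7.4. […] Duplicates.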

[19] = Drug concentration in Sprague-Dawley rat brain at 17.8 mg/kg, ip measured after 30 mins by LC-MS/MS analysis; format: ADME, organism-based; settings: read-out: Ct
Summary of the method: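 Male Sprague-Dawley rats (258–277 g) given 17.8 mg/kg i.p. in 5% Cremophor/5% ethanol/saline; at 30 min two rats anesthetized with isoflurane, cardiac blood taken, PBS-perfused; brains homogenized 1:4 (w/v) in 25% isopropanol and quantified by LC-MS/MS.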

Rattus norvegicus [20] = assay: Antiallodynic activity in CCI surgery neuropathic pain induced ip dosed Sprague-Dawley rat hyperalgesia model assessed as reduction in mechanical allodynia by measuring reduction in paw threshold measured after 10 days; format: functional, organism-based; settings: dose 3.2-17.8 mg/kg, time 10.0 day; summary of the method: as §3
Rattus norvegicus [21] = assay: Antiallodynic activity in CCI surgery neuropathic pain induced Sprague-Dawley rat neuropathic pain model assessed as reversal of hypersensitivity condition at 17.8 mg/kg, ip measured after 10 days; format: functional; settings: time 10 day
Summary of the method: (§6)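 Adult male Sprague-Dawley rats (230–280 g, n=6/group) given CCI under i.p. ketamine 75 mg/kg/xylazine 5 mg/kg: four chromic gut ligatures about 1 mm apart on the right sciatic nerve. Drug given i.p. (1–2 ml/kg) in 20% DMSO/10% emulphor/saline. Mechanical paw withdrawal threshold measured every 30 min (26 g cutoff). Reported as mean ± SEM, two-way ANOVA.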

Rattus norvegicus [22] = assay: Antinociceptive activity against in opioid-induced hyperalgesia Sprague-Dawley rat model assessed as reduction in mechanical hyperalgesia induced hypersensitivity at 5.6 to 17.8 mg/kg, ip and measured after 5 hrs; format: functional, organism-based; settings: dose 5.6-17.8 mg/kg
Summary of the method: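 Opioid-induced hyperalgesia: after baselines on D−1 and D0, rats given four s.c. fentanyl injections of 0.06 mg/kg at 15 min intervals (0.24 mg/kg total); paw withdrawal thresholds tested after i.p. drug on days 1–2 post-fentanyl.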

Rattus norvegicus [23] = assay: Antiallodynic activity in CCI surgery-induced Sprague-Dawley rat neuropathic pain model assessed as reduction in paw withdrawal threshold at 17.8 mg/kg, ip measured after 5 hrs; format: functional; parameters: scale not given: the % may be the effect or the level left; summary of the method: as §6
[24] = Effect on locomotory activity in CCI surgery-neuropathic pain induced Sprague-Dawley rat model at 17.8 mg/kg, ip measured for 60 mins by infrared motion-sensor analysis; format: toxicity, organism-based; settings: in vivo, 1 h
Summary of the method: (§7)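 Handled ≥3 days; rats pretreated 60 min with vehicle or 17.8 mg/kg i.p., then placed in activity chambers and locomotion recorded for 60 min.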

[25] = Effect on locomotory activity in opioid-induced hyperalgesia Sprague-Dawley rat model at 17.8 mg/kg, ip measured for 60 mins by infrared motion-sensor analysis; format: toxicity, organism-based; settings: in vivo, 1 h; summary of the method: as §7

T1 sequence (Q9H1C0 whole entry): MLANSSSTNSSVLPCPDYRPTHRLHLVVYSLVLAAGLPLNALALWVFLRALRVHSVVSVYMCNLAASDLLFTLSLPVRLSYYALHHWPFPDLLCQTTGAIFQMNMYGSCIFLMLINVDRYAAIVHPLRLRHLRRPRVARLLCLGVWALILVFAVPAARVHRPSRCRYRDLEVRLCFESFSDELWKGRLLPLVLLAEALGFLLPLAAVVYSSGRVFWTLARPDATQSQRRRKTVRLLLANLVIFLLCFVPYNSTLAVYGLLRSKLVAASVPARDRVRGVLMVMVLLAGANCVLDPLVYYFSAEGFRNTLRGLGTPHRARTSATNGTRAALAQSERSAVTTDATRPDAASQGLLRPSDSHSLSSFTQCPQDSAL
Lysophosphatidic acid receptor 2 (Homo sapiens), sequence (Q9HBW0 whole entry): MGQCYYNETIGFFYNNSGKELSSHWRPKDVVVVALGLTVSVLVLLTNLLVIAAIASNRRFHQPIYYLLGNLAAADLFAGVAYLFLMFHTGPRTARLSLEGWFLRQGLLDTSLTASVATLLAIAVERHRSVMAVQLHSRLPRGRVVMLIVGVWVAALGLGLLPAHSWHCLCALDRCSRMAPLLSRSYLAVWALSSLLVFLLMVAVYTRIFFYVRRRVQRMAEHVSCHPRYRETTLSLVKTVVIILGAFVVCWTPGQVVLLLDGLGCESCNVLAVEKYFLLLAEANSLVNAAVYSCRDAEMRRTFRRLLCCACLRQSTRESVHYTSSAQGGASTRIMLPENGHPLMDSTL
Lysophosphatidic acid receptor 4 (Homo sapiens), sequence (Q99677 whole entry): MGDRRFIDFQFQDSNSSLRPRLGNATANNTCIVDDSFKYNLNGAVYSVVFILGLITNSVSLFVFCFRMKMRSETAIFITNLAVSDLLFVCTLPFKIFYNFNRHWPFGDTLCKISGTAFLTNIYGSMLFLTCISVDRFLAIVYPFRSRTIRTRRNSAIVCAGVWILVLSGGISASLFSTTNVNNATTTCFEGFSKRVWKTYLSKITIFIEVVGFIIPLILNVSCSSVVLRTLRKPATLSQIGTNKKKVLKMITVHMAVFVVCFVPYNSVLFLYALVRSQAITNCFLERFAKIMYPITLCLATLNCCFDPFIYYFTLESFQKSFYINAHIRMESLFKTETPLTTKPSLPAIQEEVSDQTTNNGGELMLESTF
Lysophosphatidic acid receptor 1 (Homo sapiens), sequence (Q92633 whole entry): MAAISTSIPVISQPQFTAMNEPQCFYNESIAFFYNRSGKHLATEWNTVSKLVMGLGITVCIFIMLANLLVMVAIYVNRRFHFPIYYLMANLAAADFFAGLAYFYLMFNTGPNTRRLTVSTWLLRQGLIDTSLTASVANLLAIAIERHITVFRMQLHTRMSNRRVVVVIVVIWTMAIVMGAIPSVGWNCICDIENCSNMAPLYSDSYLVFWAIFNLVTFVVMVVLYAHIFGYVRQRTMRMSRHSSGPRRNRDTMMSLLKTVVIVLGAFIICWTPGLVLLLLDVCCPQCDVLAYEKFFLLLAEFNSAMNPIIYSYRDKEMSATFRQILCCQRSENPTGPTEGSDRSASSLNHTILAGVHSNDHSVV

Structure (SMILES) | pIC50 [1] | inhibition [2] | pIC50 [3] | inhibition [4] | Activity [18] | further results
CCN1CCc2ccc(-n3cc(C(=O)N4CCC(F)CC4)c4cc(OC)c(OC)cc4c3=O)cc21 | 7.24 | 104% | 6.24 | 94% |  | 
COc1cc2c(C(=O)N3CCCCC3)cn(-c3noc4ccc(C)cc34)c(=O)c2cc1OC | 7.44 | 108% | 6.68 | 102% |  | Ratio IC50 (Homo sapiens): 5.8; Activity (Rattus norvegicus [5]): Active; Activity (Rattus norvegicus [6]): Dose-Dependent Effect; Activity (Rattus norvegicus [7]): Dose-Dependent Effect; Activity (Rattus norvegicus [8]): Tde; Activity (Rattus norvegicus [9]): Tde
COc1cc2c(C(=O)N3CCC(F)CC3)cn(-c3ccc4scc(C)c4c3)c(=O)c2cc1OC | 7.16 | 107% | 6.47 | 104% | inactive | solubility kinetic [10]: 96.4 µM (≈ 46.3 µg/mL); Papp [11]: 22.2 10^-6 cm/s; Ratio [12]: 1.4; inhibition [13]: < 50%; inhibition [14]: < 50%; inhibition [15]: < 50%; inhibition [16]: < 50%; Activity (Rattus norvegicus [17]): Active
COc1cc2c(C(=O)N3CCCCC3)cn(-c3ccc4occ(C)c4c3)c(=O)c2cc1OC | 7.32 | 105% | 6.72 | 88% | inactive | 
C#CC1CCN(C(=O)c2cn(-c3ccc4scc(C)c4c3)c(=O)c3cc(OC)c(OC)cc23)CC1 | 7.49 | 107% | 6.46 | 100% | inactive | solubility kinetic [10]: 19.5 µM (≈ 9.49 µg/mL); Papp [11]: 31.1 10^-6 cm/s; Ratio [12]: 1.2; concentration at 0.5 h [19]: 652 ng/mL; inhibition [13]: < 50%; inhibition [14]: < 50%; inhibition [15]: < 50%; inhibition [16]: < 50%; Activity (Rattus norvegicus [17]): Active; Activity (Rattus norvegicus [20]): Dose-Dependent Effect; Activity (Rattus norvegicus [21]): 100%; Activity (Rattus norvegicus [22]): Active; Activity (Rattus norvegicus [23]): 100%; Activity [24]: Non-Toxic; Activity [25]: Non-Toxic
COc1cc2c(C(=O)N3CCC(F)CC3)cn(-c3ccc4occ(C)c4c3)c(=O)c2cc1OC | 6.84 | 102% | 6.69 | 100% | inactive | 
COc1cc2c(C(=O)N3CCCCC3)cn(-c3cccc(N(C)C)c3)c(=O)c2cc1OC | 7.06 | 104% | 6.10 | 89% | inactive | 
COc1cc2c(C(=O)N3CCC(F)CC3)cn(-c3cccc(N(C)C)c3)c(=O)c2cc1OC | 7.10 | 102% | 6.02 | 94% | inactive | 
COc1cc2c(C(=O)N3CCCCC3)cn(-c3ccc4ccn(C)c4c3)c(=O)c2cc1OC | 7.19 | 104% | 6.34 | 109% | inactive | 
COc1cc2c(C(=O)N3CCC(F)CC3)cn(-c3cccc(C(C)C)c3)c(=O)c2cc1OC | 6.70 | 103% | 6.40 | 98% | inactive | 
